Reference: ChEMBL document CHEMBL3112397, “Antitrypanosomal structure-activity-relationship study of synthetic cynaropicrin derivatives” (Bioorg Med Chem Lett, 2014)
pIC50: −log10 of the molar value.

Experiments:
[1] = Selectivity index, ratio of IC50 for rat L6 cells to IC50 for Trypanosoma brucei rhodesiense STIB 900; assay type: toxicity, cell-based; conditions: read-out: Ratio IC50
Outline: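 SI was calculated as IC50 in L6 cells divided by IC50 against T. b. rhodesiense, with both values from the Alamar Blue assays.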

[2] = test system: Trypanosoma brucei rhodesiense; experiment: Antitrypanosomal activity against bloodstream form of Trypanosoma brucei rhodesiense STIB 900 after 70 hrs by alamar blue assay; assay type: functional, organism-based; conditions: STIB 900, 70 h
Outline: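 T. b. rhodesiense STIB 900 bloodstream forms were grown at 37 °C in humidified 5% CO2 in MEM with Earle's salts plus 0.2 mM 2-mercaptoethanol, 1 mM sodium pyruvate, 0.5 mM hypoxanthine and 15% heat-inactivated horse serum. Serial threefold dilutions were tested with Alamar Blue read-out (ex 536/em 588 nm). IC50 was taken from sigmoidal growth-inhibition curves over at least three independent repeats (mean ± SEM).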

[3] = test system: L6; experiment: Cytotoxicity against rat L6 cells after 70 hrs by alamar blue assay; assay type: cell-based; conditions: L6, 70 h
Outline: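 Rat skeletal myoblasts (L6) were kept in RPMI 1640 with L-glutamine, 5.95 g/L HEPES, 2 g/L NaHCO3 and 10% FBS at 37 °C in 5% CO2, seeded at 4000 cells/well, then given fresh medium 24 h later with or without serial threefold drug dilutions. Podophyllotoxin served as reference. After 70 h, Alamar Blue was added for 2 h more and read at ex 536/em 588 nm. IC50 came from sigmoidal curves, ≥3 independent repeats.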

C=C(COC(C)=O)C(=O)O[C@H]1CC(=C)[C@@H]2C[C@H](OC(C)=O)C(=C)[C@@H]2[C@H]2OC(=O)C(=C)[C@@H]21
selectivity ratio [1]: 2.3
pIC50 [2]: 5.67
pIC50 [3]: 5.31

C=C(COC(C)=O)C(=O)O[C@H]1CC(=C)[C@@H]2C[C@H](O)C(=C)[C@@H]2[C@H]2OC(=O)C(=C)[C@@H]21
selectivity ratio [1]: 3.4
pIC50 [2]: 5.73
pIC50 [3]: 5.19

C=C(C)C(=O)O[C@H]1CC(=C)[C@@H]2C[C@H](OCOC)C(=C)[C@@H]2[C@H]2OC(=O)C(=C)[C@@H]21
selectivity ratio [1]: 0.9
pIC50 [2]: 6.47
pIC50 [3]: 6.52

C=C1C(=O)O[C@@H]2[C@H]3C(=C)[C@@H](OCOC)C[C@H]3C(=C)C[C@H](O)[C@@H]12
selectivity ratio [1]: 0.4
pIC50 [2]: 5.66
pIC50 [3]: 6.07

C=C(COCOC)C(=O)O[C@H]1CC(=C)[C@@H]2C[C@H](OCOC)C(=C)[C@@H]2[C@H]2OC(=O)C(=C)[C@@H]21
selectivity ratio [1]: 0.4
pIC50 [2]: 6.32
pIC50 [3]: 6.77

C=C(C)C(=O)O[C@H]1CC(=C)[C@@H]2C[C@H](O)C(=C)[C@@H]2[C@H]2OC(=O)C(=C)[C@@H]21 [AGUERIN B]
selectivity ratio [1]: 1.9
pIC50 [2]: 6.77
pIC50 [3]: 6.48

C=C(CO)C(=O)O[C@H]1CC(=C)[C@@H]2C[C@H](O)C(=C)[C@@H]2[C@H]2OC(=O)C(=C)[C@@H]21 [CYNAROPICRIN]
selectivity ratio [1]: 7.8
pIC50 [2]: 6.55
pIC50 [3]: 5.66

C=C1C(=O)O[C@@H]2[C@H]3C(=C)[C@@H](O)C[C@H]3C(=C)C[C@H](O)[C@@H]12 [DESACYLCYNAROPICRIN]
selectivity ratio [1]: 1
pIC50 [2]: 5.31
pIC50 [3]: 5.31
